CR mimetic SO – yeast age-related superoxide inhibition as caloric restriction mimetic | S. cerevisiae aged cells, superoxide DHE fluorescence; stronger effect = lower value | superoxide response (% of plate mean), % at 10 µM | actives 0.18% (n = 330,000);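 active means superoxide response under a set limit, about three screen SD below normal, cut at about 65% in these data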;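 further: yeast aged for seven days with compound at 30 °C before DHE staining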
Efflux pump inh – blocks antifungal efflux pumps in multiplex yeast assay; S. cerevisiae Candida pump triplex, Nile Red efflux; inhibition, % at 10 µM; actives 0.44% (n = 330,000); AID 485275;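 active means plate passing quality check with inhibition over a set limit, or well fluorescence over plate mean plus 4 SD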;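 further: Nile Red retained in pooled yeast measured as flow cytometry median fluorescence; higher means more Nile Red kept so more efflux inhibition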
IDE act – activators of human insulin-degrading enzyme in cells; AID 493087; P14735; activation, % at 5.96 µM; HEK cells, FAbeta-B cleavage, fluorescence polarization; 0% vehicle, 100% cell-free pure enzyme wells; actives 0.073% (n = 340,000);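 active means activation above the mean of all tested compounds plus 3 SD, set per screening campaign, cut at about 17% in these data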
Target sequence (P14735 whole entry, looked up): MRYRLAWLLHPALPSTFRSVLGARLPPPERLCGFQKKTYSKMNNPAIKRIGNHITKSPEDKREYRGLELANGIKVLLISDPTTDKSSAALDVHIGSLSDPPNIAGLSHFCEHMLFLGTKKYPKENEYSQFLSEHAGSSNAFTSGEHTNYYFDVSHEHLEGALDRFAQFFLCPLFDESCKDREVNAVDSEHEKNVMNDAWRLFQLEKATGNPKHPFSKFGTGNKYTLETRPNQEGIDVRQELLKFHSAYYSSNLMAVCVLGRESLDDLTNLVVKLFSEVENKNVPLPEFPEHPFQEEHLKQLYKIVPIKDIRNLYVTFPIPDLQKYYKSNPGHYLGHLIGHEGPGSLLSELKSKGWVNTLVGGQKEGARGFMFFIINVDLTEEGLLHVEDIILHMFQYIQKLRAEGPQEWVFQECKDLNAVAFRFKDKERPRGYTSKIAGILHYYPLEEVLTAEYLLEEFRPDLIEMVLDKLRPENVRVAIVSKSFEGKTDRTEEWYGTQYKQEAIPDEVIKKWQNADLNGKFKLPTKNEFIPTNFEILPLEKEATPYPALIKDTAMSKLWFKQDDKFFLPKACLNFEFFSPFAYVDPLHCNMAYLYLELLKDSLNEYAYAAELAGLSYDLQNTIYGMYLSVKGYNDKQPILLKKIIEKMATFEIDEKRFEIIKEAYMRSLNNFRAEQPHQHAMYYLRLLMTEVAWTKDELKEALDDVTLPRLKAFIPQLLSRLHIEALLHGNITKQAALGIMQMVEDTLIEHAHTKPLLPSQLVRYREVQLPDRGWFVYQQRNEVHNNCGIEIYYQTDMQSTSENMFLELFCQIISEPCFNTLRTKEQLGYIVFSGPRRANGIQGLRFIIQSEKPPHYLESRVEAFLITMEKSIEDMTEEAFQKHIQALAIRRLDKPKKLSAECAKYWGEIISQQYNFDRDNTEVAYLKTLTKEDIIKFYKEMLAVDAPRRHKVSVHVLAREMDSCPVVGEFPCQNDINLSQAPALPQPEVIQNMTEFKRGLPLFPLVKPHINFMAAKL
IDE cell inh – inhibitors of human insulin-degrading enzyme in cells; AID 434962; actives 0.41% (n = 320,000); HEK cells, FAbetaB cleavage, fluorescence polarization; P14735; inhibition, % at 5.59 µM;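 active means percent inhibition above the average of all tested compounds plus 3 SD, set per screening campaign, cut at about 16% in these data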;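 further: IDE supplied by intact live HEK cells; FP after avidin binding of uncleaved biotin substrate so inhibition keeps polarization high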
Tb MetRS inh – Trypanosoma brucei MetRS inhibition | purified T. brucei MetRS, ATP depletion, Kinase-Glo luminescence | inhibition, % at 11.9 µM | actives 0.4% (n = 360,000) | AID 624268;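 active means inhibition above a per-plate cutoff of the control wells' mean inhibition plus 3 SD, cut at about 5.5% in these data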
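Test system – parasite MetRS enzyme · Reagent – substrates ATP, L-methionine and bulk Escherichia coli tRNA · Doses – 11.9 µM compound single dose, 0.9% DMSO · Times – 15 min enzyme-compound preincubation, 2 h reaction, 10 min detection, 25 °C · Signal – Kinase-Glo luminescence, ATP depletion format · Controls – DMSO-only wells as low control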
HDAC3 inh – inhibitors of human histone deacetylase 3; recombinant HDAC3, fluorogenic peptide/trypsin coupled, fluorescence; inhibition, % at 8.3 µM; actives 0.15% (n = 320,000); in the data active means inhibition above about 26%, passing the limit was not always enough
Superoxide pick – yeast aging superoxide inhibition, cherry pick confirmation; shares compounds with CR mimetic SO; S. cerevisiae aging, superoxide DHE fluorescence; stronger effect = lower value; superoxide response (% of plate), % at 10 µM; actives 1% (n = 850); AID 434994;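 active means superoxide signal below 65% of the plate average of sample wells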;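 further: cells aged with compound for 7 days at 30 degrees C before staining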
DHE counter – DHE fluorescence interference, counter-screen artifact; AID 435000; fluorescence response, % at 10 µM; S. cerevisiae BY4741, flow cytometry; stronger effect = lower value; shares compounds with CR mimetic SO; 850 tested, under 10 active;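 active means fluorescence response below 15%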;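 further: lower means stronger quenching of DHE signal or ROS scavenging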
Large screens that a line does not name were inactive (follow-up assays come after a bar, where shown). Sampled rows, rich in hits. Any-hit rate of the full collection: about 1.4%.

O=C(NNC(=O)c1ccc(Cl)cc1Cl)Nc1ccccc1	CR mimetic SO 63 | Superoxide pick inactive | DHE counter inactive
O=C(c1ccccc1Br)N1CCN(c2ccccc2)CC1	none | Superoxide pick inactive | DHE counter inactive
O=C(CCn1cnc2ccccc21)N/N=C/c1ccc(O)cc1	CR mimetic SO 65 | Superoxide pick inactive | DHE counter inactive
COc1cccc(NC(=O)CCS(=O)(=O)c2ccc(Br)cc2)c1	CR mimetic SO 50.1 | Superoxide pick inactive | DHE counter inactive
CN(C)c1ccc(/C=N/NC(=O)c2cc(-c3ccc4c(c3)OCO4)n[nH]2)cc1	none
CCOc1cccc(-c2nnc(SCC(=O)Nc3cc(OC)cc(OC)c3)n2N)c1	none
CC(C)C(NC(=O)c1ccc(F)cc1)C(=O)N1CCOCC1 (stereo unspecified)	none
CCOC(=O)N1CCN(Cc2nc3cc(NC(=O)CC(C)C)ccc3n2CC)CC1	none
COC(=O)c1sc(-c2ccc(Cl)cc2)cc1NC(=O)/C=C/C(=O)O	none
CC(NC(=O)CCNC(=O)c1ccco1)c1ccccc1 (stereo unspecified)	none
COc1ccc(NC(C)=O)cc1NC(=O)CSc1nnc(-c2ccc(F)cc2)n1N	none | Superoxide pick inactive | DHE counter inactive
CCN1CCc2c(sc(NC(=O)c3ccc(S(=O)(=O)N(C)c4ccccc4)cc3)c2C(=O)NC)C1	none
CCn1c2ccccc2c2cc(N)ccc21	none | Superoxide pick inactive | DHE counter inactive
COC(=O)C(C(=O)OC)c1ccccc1NC(=O)OCc1ccccc1	none (no result: CR mimetic SO, Efflux pump inh, IDE act, IDE cell inh, HDAC3 inh)
O=C(Oc1ccccc1/C=C\C(=O)c1cc2ccccc2o1)c1cccc(F)c1	none
COc1ccccc1NC(=O)CSc1ccc(-c2ccc(-n3ccnc3)cc2)nn1	none | Superoxide pick inactive | DHE counter inactive
CCOc1ccccc1NC(=O)NCc1ccc(F)cc1	CR mimetic SO 64.5 | Superoxide pick inactive | DHE counter inactive
COc1ccc(C2C(C(=O)N3CCN(C)CC3)c3cc(OC)c(OC)cc3C(=O)N2C)cc1 (stereo unspecified)	none
Cc1ccc2c(c1)C=CC(C)(C)S2=O (stereo unspecified)	CR mimetic SO 64 | Superoxide pick inactive | DHE counter inactive
CCCN1CCN(C(=O)Cn2nc(CC)n3c(cc4sccc43)c2=O)CC1	none
COCCN(C(=O)Nc1ccccc1OC)c1nc2ccccc2s1	none
NS(=O)(=O)c1ccc(N=Nc2c(O)ccc3ccccc23)cc1	none
CC(=O)c1ccc(NCC2COc3ccccc3O2)c([N+](=O)[O-])c1 (stereo unspecified)	none
Nc1cccc(CCc2nc3cc4ccccc4cc3[nH]2)c1	none
O=C(N/N=C/c1ccc(F)cc1)c1cc(-c2ccc3c(c2)OCO3)n[nH]1	CR mimetic SO 64.0 | Superoxide pick inactive | DHE counter inactive
CN(c1ccccc1)S(=O)(=O)c1ccc(C(=O)Nc2nnc(C3CC3)o2)cc1	none | Superoxide pick inactive | DHE counter inactive
Cc1cccc(-n2ncc3c(NC(C)C)ncnc32)c1	none
CCCCc1nnc(NC(=O)c2ccc(-n3cncn3)c([N+](=O)[O-])c2)s1	none
CC(=O)Oc1ccc(Cn2c(C)c(C(=O)NCc3cccc(C(F)(F)F)c3)sc2=O)cc1	none (no result: CR mimetic SO, Efflux pump inh, IDE act, IDE cell inh, HDAC3 inh)
CN(C)S(=O)(=O)c1ccc(Cl)c(NC(=O)CN2CCN(c3ccccn3)CC2)c1	none (no result: CR mimetic SO, Efflux pump inh, IDE cell inh, HDAC3 inh) | Superoxide pick inactive | DHE counter inactive
Cc1nc2ccccc2c(=O)n1/N=C/c1cc(Br)ccc1O	CR mimetic SO 64.0 | Superoxide pick inactive | DHE counter inactive
CCOc1cccc(-c2nnc(SCC(=O)Nc3ccc(OC)c(OC)c3)n2N)c1	none | Superoxide pick inactive | DHE counter inactive
Cc1c(C(=O)OCC(=O)NCCN2C(=O)CSC2=O)cccc1[N+](=O)[O-]	none
C=C(C)CNC(=S)NNC(=O)CCn1c2ccccc2c2ccccc21	none | Superoxide pick inactive | DHE counter inactive
OCCNc1nc(Nc2cc(Cl)ccc2OC2CCCC2)nc(N2CCCC2)n1	none
O=C(Nc1ccc2nc3ccccc3nc2c1)c1ccccc1	CR mimetic SO 47 | Superoxide pick 59 | DHE counter inactive
Cc1nc(-c2cccnc2)sc1C(=O)Nc1ccc(C(F)(F)F)cc1	none
O=C(CN1CCN(c2ccccn2)CC1)Nc1ccccc1C(=O)Nc1ccccc1	none
C=CCn1c(SCC(=O)NC2CCCCC2)nnc1-c1ccc(OC)cc1	CR mimetic SO 57 | Superoxide pick inactive | DHE counter inactive
CC1O[C@@H](OCC2O[C@@H](Oc3cc(O)c4c(c3)OC(c3ccc(O)cc3)CC4=O)[C@H](O)[C@@H](O)[C@@H]2O)[C@H](O)[C@H](O)[C@H]1O (stereo partly specified)	CR mimetic SO 61.5 | Superoxide pick inactive | DHE counter inactive
CC(C)NC(=O)c1ccc(C(C)C)cc1	CR mimetic SO 52.0 | Superoxide pick inactive | DHE counter inactive
O=C(CN1CCN(c2ccccc2F)CC1)c1ccc2cc[nH]c2c1	CR mimetic SO 62.7 | Superoxide pick inactive | DHE counter inactive
Cc1nn(C)c(C)c1N1C(=O)c2cccc3c(N)ccc(c23)C1=O	none
CCN(c1ccccc1)S(=O)(=O)c1ccc(C(=O)Nc2nnc(C3CC3)o2)cc1	none | Superoxide pick inactive | DHE counter inactive
CCN1CCN(c2ncnc3sc4c(c23)CCC(C)C4)CC1 (stereo unspecified)	CR mimetic SO 50.5 | Superoxide pick inactive | DHE counter inactive
COc1ccc(NC(=S)Nc2ccc(OCc3ccccc3)cc2)c(OC)c1	none
O=[N+]([O-])c1ccc([N+](=O)[O-])c(Nc2ccc(N3CCOCC3)cc2)c1	none
CCNC(=O)C1(C)CCCN(Cc2ccc(-c3ccccc3)o2)C1 (stereo unspecified)	none (no result: CR mimetic SO, Efflux pump inh, IDE act, IDE cell inh, HDAC3 inh)
O=C(c1ccccc1F)N1CCN(c2ccccc2)CC1	none
Cc1ccc(N2CCN(C(=O)c3ccccc3Br)CC2)c(C)c1	none | Superoxide pick inactive | DHE counter inactive
O=C(N/N=C/c1coc2ccc(Cl)cc2c1=O)c1ccncc1	none (no result: IDE cell inh)
CC(=O)CSc1nc2ccc(Nc3nc(N4CCOCC4)nc(N4CCOCC4)n3)cc2s1	CR mimetic SO 60 | Superoxide pick inactive | DHE counter inactive
COc1cccc(NC(=O)CSc2nnc(-c3cccc(OC(C)C)c3)n2N)c1	none (no result: HDAC3 inh) | Superoxide pick inactive | DHE counter inactive
OCCCNc1ncnc2c1cnn2-c1ccc(Cl)cc1	none | Superoxide pick inactive | DHE counter inactive
COc1ccc(-c2oc3ccccc3c(=O)c2OC(C)=O)cc1	none
NC(=O)c1cc(S(=O)(=O)N2CCOCC2)cs1	none
Clc1cccc(CN2CCc3c([nH]c4ccccc34)C2)c1	none
CC(OC(=O)c1nsc(Cl)c1Cl)C(=O)NCCc1ccccc1 (stereo unspecified)	none
CNC(=S)N1N=C(c2cccs2)CC1c1ccc(F)cc1 (stereo unspecified)	CR mimetic SO 65.2 | Superoxide pick inactive | DHE counter inactive

Bioassay records deposited in PubChem by several laboratories.
